The source of these data is ChEMBL document CHEMBL5108039, “Piperazine tethered bergenin heterocyclic hybrids: design, synthesis, anticancer activity, and molecular docking studies” (RSC Med Chem, 2022).

The source made the active and inactive calls. The calls are words filed in the database; no cut-off is given here.

The test system of one assay is HCT-15. Description: Cytotoxicity against human HCT-15 cells assessed as cell growth inhibition. In kind it is functional, cell-based. In a few lines:
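Compounds were dissolved in sterile DMSO as 10 mg ml−1 stocks and tested for in vitro growth inhibition of human cancer cell lines. Doxorubicin was the standard drug and DMSO (0.01%) the vehicle control. IC50 values are reported as means.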

Another assay relates to A549. As to the kind of experiment: Cytotoxicity against human A549 cells assessed as cell growth inhibition. In kind it is functional, cell-based. The essentials:
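Compounds were dissolved in sterile DMSO as 10 mg ml−1 stocks and tested in vitro for cytotoxicity in a cell-line panel, with DMSO (0.01%) as vehicle control and doxorubicin as standard. Mean IC50 values were reported, and the normal lung epithelial cells were tested up to 100 μM.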

In assay [1] the test system is CAL-27. As to the kind of experiment: Cell cycle arrest in human CAL-27 cells assessed as accumulation at G0/G1 phase at 32 uM incubated for 24 hrs by flow cytometry (reference value: 77.6 %). In kind it is functional. Background: A flow cytometer gives signals particle by particle.
Assay [2] relates to CAL-27. Description: Cell cycle arrest in human CAL-27 cells assessed as accumulation at S phase at 16 uM incubated for 24 hrs by flow cytometry (reference value: 3.6 %). The class given is functional.
Assay [3] deals with CAL-27. Description: Cell cycle arrest in human CAL-27 cells assessed as accumulation at S phase at 32 uM incubated for 24 hrs by flow cytometry (reference value: 3.6 %). In kind it is functional.
For assay [4], the system named is SCC-9. Description: Cell cycle arrest in human SCC-9 cells assessed as accumulation at G0/G1 phase at 16.2 uM incubated for 24 hrs by flow cytometry (reference value: 70.8 %). In kind it is functional.
Assay [5] concerns SCC-9. Description: Cell cycle arrest in human SCC-9 cells assessed as accumulation at G0/G1 phase at 32.4 uM incubated for 24 hrs by flow cytometry (reference value: 70.8 %). In kind it is functional.
Assay [6] concerns SCC-9. Description: Cell cycle arrest in human SCC-9 cells assessed as accumulation at S phase at 32.4 uM incubated for 24 hrs by flow cytometry (reference value: 14.4 %). In kind it is functional.
Assay [7] relates to CAL-27. Description: Induction of apoptosis in human CAL-27 cells assessed as live cells at 16 uM incubated for 24 hrs by Annexin V-FITC/PI staining based flow cytometric analysis (reference value: 99.8 %). The class given is functional. In a few lines: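 CAL27 cells were treated with vehicle, doxorubicin or test compounds at 10–63 μM, and apoptosis was assessed by annexin V–FITC/PI staining with flow cytometry. Cells were scored as live, early apoptotic, late apoptotic or necrotic. The vehicle was DMSO (0.01%).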

Assay [8] concerns CAL-27. As to the kind of experiment: Induction of apoptosis in human CAL-27 cells assessed as necrotic cells at 32 uM incubated for 24 hrs by Annexin V-FITC/PI staining based flow cytometric analysis (reference value: 0.0 %). In kind it is functional.
Assay [9] deals with SCC-9. As to the kind of experiment: Induction of apoptosis in human SCC-9 cells assessed as early apoptotic cells at 16.2 uM incubated for 24 hrs by Annexin V-FITC/PI staining based flow cytometric analysis (reference value: 2.8 %). In kind it is functional.
The subject of assay [10] is CAL-27. As to the kind of experiment: Induction of apoptosis in human CAL-27 cells assessed as downregulation of vimentin gene expression at 16 uM by qRT-PCR analysis. In kind it is functional, cell-based. The essentials:
(§1)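 CAL27 cells were treated with test compounds at several concentrations. Relative expression of vimentin, E-cad, Nanog, Oct-4, Bax and BcL-2 was measured by qRT-PCR against vehicle-treated control cells.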
(Quantitative PCR measures a nucleic acid by following its amplification.)

Assay [11] deals with CAL-27. As to the kind of experiment: Induction of apoptosis in human CAL-27 cells assessed as downregulation of Oct-4 gene expression at 16 uM by qRT-PCR analysis. The class given is functional, cell-based. In a few lines: as §1
For assay [12], the system named is CAL-27. Description: Induction of apoptosis in human CAL-27 cells assessed as downregulation of Oct-4 gene expression at 32 uM by qRT-PCR analysis. The class given is functional, cell-based. In a few lines: as §1
Assay [13] concerns CAL-27. Description: Induction of apoptosis in human CAL-27 cells assessed as downregulation of Nanog gene expression at 16 uM by qRT-PCR analysis. In kind it is functional, cell-based. The essentials: as §1
The subject of assay [14] is CAL-27. As to the kind of experiment: Induction of apoptosis in human CAL-27 cells assessed as upregulation of Bax gene expression at 16 uM by qRT-PCR analysis. The class given is functional, cell-based. In a few lines:
(§2)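 CAL27 cells were treated with test agents at different concentrations. Relative mRNA levels of vimentin, E-cad, Nanog, Oct-4, Bax and Bcl-2 were then quantified by qRT-PCR as apoptosis, EMT and stemness markers.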

Assay [15] deals with CAL-27. Description: Induction of apoptosis in human CAL-27 cells assessed as upregulation of Bax gene expression at 32 uM by qRT-PCR analysis. The class given is functional, cell-based. The essentials:
as §2

Assay [16] concerns CAL-27. Description: Induction of apoptosis in human CAL-27 cells assessed as upregulation of E-cad gene expression at 16 uM by qRT-PCR analysis. The class given is functional, cell-based. The essentials: as §2
Assay [17] concerns CAL-27. Description: Induction of apoptosis in human CAL-27 cells assessed as upregulation of E-cad gene expression at 32 uM by qRT-PCR analysis. In kind it is functional, cell-based. In a few lines:
as §2

In assay [18] the test system is SCC-9. Description: Induction of apoptosis in human SCC-9 cells assessed as downregulation of vimentin gene expression at 32 uM by qRT-PCR analysis. The class given is functional, cell-based.
The test system of assay [19] is SCC-9. As to the kind of experiment: Induction of apoptosis in human SCC-9 cells assessed as downregulation of Oct-4 gene expression at 16 uM by qRT-PCR analysis. The class given is functional, cell-based.
The test system of assay [20] is SCC-9. As to the kind of experiment: Induction of apoptosis in human SCC-9 cells assessed as downregulation of BcL-2 gene expression at 16 uM by qRT-PCR analysis. The class given is functional, cell-based.
Assay [21] relates to SCC-9. As to the kind of experiment: Induction of apoptosis in human SCC-9 cells assessed as upregulation of Bax gene expression at 32 uM by qRT-PCR analysis. In kind it is functional, cell-based.
Assay [22] deals with SCC-9. As to the kind of experiment: Induction of apoptosis in human SCC-9 cells assessed as upregulation of E-cad gene expression at 16 uM by qRT-PCR analysis. The class given is functional, cell-based.

For orientation: IC50 means the concentration that inhibits the measured activity by half.

As to `COc1ccc(-c2csc(NC(=O)CN3CCN(Cc4c(O)c(OC)c(O)c5c4C(=O)OC4C5O[C@H](CO)[C@@H](O)[C@@H]4O)CC3)n2)cc1` (some centres undefined), the IC50 in the assay on HCT-15 was 70.5 µM; in the assay on A549, above 100 µM. Besides, the Activity in the assay on CAL-27 [1] was determined as 87.1%; with CAL-27 [2], 2.1%; with CAL-27 [3], 3.1%; in the assay with SCC-9 [4], 71.4%; with SCC-9 [5], 77.6%; in the assay on SCC-9 [6], 12.4%. Besides, the Activity in the assay on CAL-27 [7] is recorded as 94.5%; in the assay with CAL-27 [8] it was 1.9%; in the assay with SCC-9 [9] it was 6.2%. The outcome with CAL-27 [10], in the assay with CAL-27 [11], in the assay on CAL-27 [12], with CAL-27 [13], with CAL-27 [14] and in the assay on CAL-27 [15] was Active. The outcome with CAL-27 [16], in the assay with CAL-27 [17], in the assay with SCC-9 [18], in the assay on SCC-9 [19], with SCC-9 [20] and in the assay with SCC-9 [21] was Active. Besides, the result with SCC-9 [22] was Active.
